We go through 11 compounds from ChEMBL document CHEMBL1817574, “Development of novel conformation-constrained cytotoxic derivatives of cheliensisin A by embedment of small heterocycles” (Eur J Med Chem, 2011).

As a reminder, the pIC50 is the negative decadic logarithm of the IC50, by convention in mol/L.

pIC50: −log10 of the molar value.

The first data set deals with HL-60. Put plainly: Cytotoxicity against human HL60 cells after 48 hrs by MTT assay. The format is functional, cell-based. Conditions: HL-60, 48 h. In a few lines: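 Log-phase HL-60 cells were seeded at 1.25 × 10⁵ cells/mL and treated in four replicates across various concentrations for 48 h. MTT (5 mg/mL solution) was then added and incubated a further 4 h. The wells were then solubilised with 10% SDS–5% isobutanol–0.012 mol/L HCl before the colorimetric read-out.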
On the technique in general: Formazan colour is commonly taken as a measure of viable cells.
In the case of `CC(=O)O[C@H]1C=CC(=O)O[C@@H]1[C@H]1N=C(c2ccccc2)O[C@@H]1c1ccccc1`, the pIC50 was < 4.40.
On the same count and under the same terms, in the case of `CC(=O)O[C@H]1C=CC(=O)O[C@@H]1[C@@H]1N=C(c2ccccc2)O[C@@H]1c1ccccc1` it was 5.37; in that of `CC(=O)O[C@H]1C=CC(=O)O[C@@H]1[C@H]1N=C(Cc2ccccc2)O[C@@H]1c1ccccc1`, 4.75; in that of `C/C=C/C1=N[C@@H]([C@H]2OC(=O)C=C[C@@H]2OC(C)=O)[C@@H](c2ccccc2)O1`, 5.90.
Regarding `C/C=C\C1=N[C@H]([C@H]2OC(=O)C=C[C@@H]2OC(C)=O)[C@@H](c2ccccc2)O1`, the pIC50 is 5.34.
`C/C=C/C1=N[C@H]([C@H]2OC(=O)C=C[C@@H]2OC(C)=O)[C@@H](c2ccccc2)O1` gave a pIC50 of 5.16.
Still for that read-out and setting: in the case of `CC(=O)O[C@H]1C=CC(=O)O[C@@H]1[C@@H]1N=C(/C=C/c2ccccc2)O[C@@H]1c1ccccc1` it was 6.32; in that of `CC(=O)O[C@H]1C=CC(=O)O[C@@H]1[C@H]1N=C(/C=C/c2ccccc2)O[C@@H]1c1ccccc1`, 5.39; in that of `CC(=O)O[C@H]1C=CC(=O)O[C@@H]1[C@H]1N=C(C)O[C@@H]1c1ccccc1`, 5.60.
On the same count and under the same terms, under `CC(=O)O[C@H]1C=CC(=O)O[C@@H]1[C@H]1N=C(C(=O)c2ccccc2)O[C@@H]1c1ccccc1` stands < 4.40.
In the case of `CC(=O)O[C@H]1C=CC(=O)O[C@@H]1c1nc(/C=C/c2ccccc2)oc1-c1ccccc1`, the pIC50 was 5.23.

A further data set has as its system SMMC-7721. The experiment in a line: Cytotoxicity against human SMMC7721 cells after 48 hrs by MTT assay. Format: functional, cell-based. Conditions: SMMC-7721, 48 h.
`CC(=O)O[C@H]1C=CC(=O)O[C@@H]1[C@H]1N=C(c2ccccc2)O[C@@H]1c1ccccc1`: the pIC50 is < 4.40.
The same measure, in the same setting: under `CC(=O)O[C@H]1C=CC(=O)O[C@@H]1[C@@H]1N=C(c2ccccc2)O[C@@H]1c1ccccc1` stands 4.75.
Still for that read-out and setting: under `CC(=O)O[C@H]1C=CC(=O)O[C@@H]1[C@H]1N=C(Cc2ccccc2)O[C@@H]1c1ccccc1` stands < 4.40; under `C/C=C/C1=N[C@@H]([C@H]2OC(=O)C=C[C@@H]2OC(C)=O)[C@@H](c2ccccc2)O1`, 4.84.
The same measure, in the same setting: under `C/C=C\C1=N[C@H]([C@H]2OC(=O)C=C[C@@H]2OC(C)=O)[C@@H](c2ccccc2)O1` stands 4.57; under `C/C=C/C1=N[C@H]([C@H]2OC(=O)C=C[C@@H]2OC(C)=O)[C@@H](c2ccccc2)O1`, < 4.40; under `CC(=O)O[C@H]1C=CC(=O)O[C@@H]1[C@@H]1N=C(/C=C/c2ccccc2)O[C@@H]1c1ccccc1`, 4.68.
`CC(=O)O[C@H]1C=CC(=O)O[C@@H]1[C@H]1N=C(/C=C/c2ccccc2)O[C@@H]1c1ccccc1`: the pIC50 is 4.62.
The same measure, in the same setting: in the case of `CC(=O)O[C@H]1C=CC(=O)O[C@@H]1[C@H]1N=C(C)O[C@@H]1c1ccccc1` it was 4.79.
Same read-out and setting: under `CC(=O)O[C@H]1C=CC(=O)O[C@@H]1[C@H]1N=C(C(=O)c2ccccc2)O[C@@H]1c1ccccc1` stands < 4.40; under `CC(=O)O[C@H]1C=CC(=O)O[C@@H]1c1nc(/C=C/c2ccccc2)oc1-c1ccccc1`, 4.61.

Test system in a further data set: not listed separately
The experiment in a line: Chemical stability of the compound in 0.1 M phosphate buffer at pH 7.0 at 0.1 mg/mL after 12 hrs by HPLC analysis. Conditions: pH 7, 12 h. The format is physicochemical.
Regarding `CC(=O)O[C@H]1C=CC(=O)O[C@@H]1[C@@H]1N=C(/C=C/c2ccccc2)O[C@@H]1c1ccccc1`, the Stability result is “Stable”.
Same read-out and setting: under `CC(=O)O[C@H]1C=CC(=O)O[C@@H]1c1nc(/C=C/c2ccccc2)oc1-c1ccccc1` stands “Stable”.

The subject of another data set is A549. Put plainly: Cytotoxicity against human A549 cells after 48 hrs by MTT assay. The format is functional, cell-based. As to conditions: A549, 48 h.
Consider `CC(=O)O[C@H]1C=CC(=O)O[C@@H]1[C@H]1N=C(c2ccccc2)O[C@@H]1c1ccccc1`, for which the pIC50 is < 4.40.
On the same count and under the same terms, under `CC(=O)O[C@H]1C=CC(=O)O[C@@H]1[C@@H]1N=C(c2ccccc2)O[C@@H]1c1ccccc1` stands 4.74; under `CC(=O)O[C@H]1C=CC(=O)O[C@@H]1[C@H]1N=C(Cc2ccccc2)O[C@@H]1c1ccccc1`, < 4.40.
Still for that read-out and setting: in the case of `C/C=C/C1=N[C@@H]([C@H]2OC(=O)C=C[C@@H]2OC(C)=O)[C@@H](c2ccccc2)O1` it was 4.51.
The same measure, in the same setting: in the case of `C/C=C\C1=N[C@H]([C@H]2OC(=O)C=C[C@@H]2OC(C)=O)[C@@H](c2ccccc2)O1` it was < 4.40.
`C/C=C/C1=N[C@H]([C@H]2OC(=O)C=C[C@@H]2OC(C)=O)[C@@H](c2ccccc2)O1`: the pIC50 was < 4.40.
On to `CC(=O)O[C@H]1C=CC(=O)O[C@@H]1[C@@H]1N=C(/C=C/c2ccccc2)O[C@@H]1c1ccccc1`, for which the pIC50 was 4.72.
The same measure, in the same setting: in the case of `CC(=O)O[C@H]1C=CC(=O)O[C@@H]1[C@H]1N=C(/C=C/c2ccccc2)O[C@@H]1c1ccccc1` it was 4.66; in that of `CC(=O)O[C@H]1C=CC(=O)O[C@@H]1[C@H]1N=C(C)O[C@@H]1c1ccccc1`, < 4.40; in that of `CC(=O)O[C@H]1C=CC(=O)O[C@@H]1[C@H]1N=C(C(=O)c2ccccc2)O[C@@H]1c1ccccc1`, < 4.40.
Still for that read-out and setting: in the case of `CC(=O)O[C@H]1C=CC(=O)O[C@@H]1c1nc(/C=C/c2ccccc2)oc1-c1ccccc1` it was 4.61.

Another data set concerns PANC-1. The experiment in a line: Cytotoxicity against human PANC1 cells after 48 hrs by MTT assay. Format: functional, cell-based. Conditions: PANC-1, 48 h.
On to `CC(=O)O[C@H]1C=CC(=O)O[C@@H]1[C@H]1N=C(c2ccccc2)O[C@@H]1c1ccccc1`, for which the pIC50 is < 4.40.
On to `CC(=O)O[C@H]1C=CC(=O)O[C@@H]1[C@@H]1N=C(c2ccccc2)O[C@@H]1c1ccccc1`, for which the pIC50 is 4.89.
The same measure, in the same setting: under `CC(=O)O[C@H]1C=CC(=O)O[C@@H]1[C@H]1N=C(Cc2ccccc2)O[C@@H]1c1ccccc1` stands < 4.40; under `C/C=C/C1=N[C@@H]([C@H]2OC(=O)C=C[C@@H]2OC(C)=O)[C@@H](c2ccccc2)O1`, 5.41.
Same read-out and setting: in the case of `C/C=C\C1=N[C@H]([C@H]2OC(=O)C=C[C@@H]2OC(C)=O)[C@@H](c2ccccc2)O1` it was 4.64.
Same read-out and setting: in the case of `C/C=C/C1=N[C@H]([C@H]2OC(=O)C=C[C@@H]2OC(C)=O)[C@@H](c2ccccc2)O1` it was 4.61; in that of `CC(=O)O[C@H]1C=CC(=O)O[C@@H]1[C@@H]1N=C(/C=C/c2ccccc2)O[C@@H]1c1ccccc1`, 5.39; in that of `CC(=O)O[C@H]1C=CC(=O)O[C@@H]1[C@H]1N=C(/C=C/c2ccccc2)O[C@@H]1c1ccccc1`, 4.67.
On to `CC(=O)O[C@H]1C=CC(=O)O[C@@H]1[C@H]1N=C(C)O[C@@H]1c1ccccc1`, for which the pIC50 is 4.78.
The same measure, in the same setting: in the case of `CC(=O)O[C@H]1C=CC(=O)O[C@@H]1[C@H]1N=C(C(=O)c2ccccc2)O[C@@H]1c1ccccc1` it was < 4.40; in that of `CC(=O)O[C@H]1C=CC(=O)O[C@@H]1c1nc(/C=C/c2ccccc2)oc1-c1ccccc1`, 5.14.

Another data set has as its system SK-BR-3. Put plainly: Cytotoxicity against human SKBR3 cells after 48 hrs by MTT assay. Format: functional, cell-based. As to conditions: SK-BR-3, 48 h.
With `CC(=O)O[C@H]1C=CC(=O)O[C@@H]1[C@H]1N=C(c2ccccc2)O[C@@H]1c1ccccc1`, the pIC50 was < 4.40.
The same measure, in the same setting: under `CC(=O)O[C@H]1C=CC(=O)O[C@@H]1[C@@H]1N=C(c2ccccc2)O[C@@H]1c1ccccc1` stands 5.44; under `CC(=O)O[C@H]1C=CC(=O)O[C@@H]1[C@H]1N=C(Cc2ccccc2)O[C@@H]1c1ccccc1`, 4.45; under `C/C=C/C1=N[C@@H]([C@H]2OC(=O)C=C[C@@H]2OC(C)=O)[C@@H](c2ccccc2)O1`, 5.65.
Consider `C/C=C\C1=N[C@H]([C@H]2OC(=O)C=C[C@@H]2OC(C)=O)[C@@H](c2ccccc2)O1`, for which the pIC50 was < 4.40.
`C/C=C/C1=N[C@H]([C@H]2OC(=O)C=C[C@@H]2OC(C)=O)[C@@H](c2ccccc2)O1` showed a pIC50 of 4.74.
The same measure, in the same setting: under `CC(=O)O[C@H]1C=CC(=O)O[C@@H]1[C@@H]1N=C(/C=C/c2ccccc2)O[C@@H]1c1ccccc1` stands 5.39; under `CC(=O)O[C@H]1C=CC(=O)O[C@@H]1[C@H]1N=C(/C=C/c2ccccc2)O[C@@H]1c1ccccc1`, 4.64; under `CC(=O)O[C@H]1C=CC(=O)O[C@@H]1[C@H]1N=C(C)O[C@@H]1c1ccccc1`, 5.14.
On the same count and under the same terms, in the case of `CC(=O)O[C@H]1C=CC(=O)O[C@@H]1[C@H]1N=C(C(=O)c2ccccc2)O[C@@H]1c1ccccc1` it was < 4.40; in that of `CC(=O)O[C@H]1C=CC(=O)O[C@@H]1c1nc(/C=C/c2ccccc2)oc1-c1ccccc1`, 5.13.

The subject of another data set is HL-60. Put plainly: Ratio IC50 for cheliensisin A to compound for human HL60 cells after 48 hrs by MTT assay.
Details: not given
The format is functional.
As for `CC(=O)O[C@H]1C=CC(=O)O[C@@H]1[C@@H]1N=C(/C=C/c2ccccc2)O[C@@H]1c1ccccc1`, the “Ratio IC50” value is given as 4.
